# Laboratory results: publication PMC5248591 (Journal of Clinical Pharmacology, 2016)
# pIC50: −log10 of the molar value. Where “and” joins values, the source holds several entries; their conditions need not be identical. Equal entries are not always repeated. Where two headings read alike, the source gives them in different places.
# What was measured:
# PMA‐induced pERK Y204 = experiment: Rat whole blood phospho‐flow: PMA‐induced pERK Y204; assay type: cell-based; settings: 5 μM
# [1] = test system: BCR/LYN‐mediated pSYK Y352; experiment: BCR signaling specificity control, pSYK Y352 in B cells, whole blood; assay type: cell-based, human
# [2] = assay type: in vivo, human; settings: for Fluctuation / Ae0‐24 / fe0‐24 / t1/2 / Cmax: mean (SD); for Ae0‐24 / fe0‐24: urine; for CL renal: urine and plasma
# [3] = test system: fMLP‐mediated basophil degranulation; experiment: fMLP‐induced basophil degranulation; assay type: cell-based, human
# [4] = test system: LPS‐induced DC activation; experiment: Dendritic cell activation by LPS; assay type: cell-based, human; settings: in vitro; 1 μM in Figure 5C
# Method in brief: (§1)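 Cells (0.5 × 10⁶/well) were preincubated 1 h with test compound, then stimulated overnight with 1 μg/mL LPS or antibody-opsonized sheep RBCs. CD80/86 and MHCII were read by flow cytometry; values are % of vehicle, n = 5.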
# hind‐paw inflammation = settings: rat CIA, p < 0.05, cited from earlier work
# [5] = Safety and tolerability, SAD study
# [6] = test system: PMA‐induced T‐cell activation (PKC‐dependent); experiment: T‐cell activation; assay type: cell-based, human; settings: MAD, steady state after 10 once‐daily doses
# [7] = Safety and tolerability, MAD study; assay type: in vivo, human
# [8] = test system: PMA/PKC‐induced B‐cell activation; experiment: PMA‐induced B‐cell activation; assay type: cell-based, human
# [9] = SAD study: plasma and urine pharmacokinetics after a single oral dose; assay type: in vivo, human; settings: for Ae0‐96 / fe0‐96: urine, mean (SD); for Tmax / half-life / Cmax / AUC(0-t): human, plasma
# ZAP70 = settings: read-out: ZAP70 IC50; purified kinase assay; cited from earlier work
# [10] = test system: opRBC‐induced (FcγR) neutrophil ROS generation; experiment: Neutrophil oxidative burst induced by opRBC in whole blood in vitro; assay type: cell-based, human
# [11] = test system: FcγR‐mediated DC activation; experiment: Dendritic cell activation by opsonized sheep red blood cells; assay type: cell-based, human; settings: immature DCs from healthy donors, in vitro
# Method in brief: as §1
# [12] = test system: CD3/CD28‐induced T‐cell activation (ZAP70‐dependent); experiment: T‐cell activation; assay type: cell-based, human; settings: MAD, steady state after 10 once‐daily doses
# [13] = test system: PMA/PKC‐mediated pERK Y204; experiment: PMA‐induced pERK Y204 in B cells, specificity control, whole blood; assay type: cell-based, human; settings: SAD 200‐ and 300‐mg cohorts combined
# DLBCL = settings: phase 2 study in DLBCL; cited from earlier work
# [14] = test system: serum levels of CCL3 and CCL4; settings: cited from earlier work
# relapsed CLL = settings: cited from earlier work
# [15] = SAD 200‐ and 300‐mg cohorts combined
# [16] = MAD, all dose levels, data not shown
compound,measurement,setting,value
"CC(=O)O.NC(=O)c1cnc(N[C@@H]2CCCC[C@@H]2N)nc1Nc1cccc(-n2nccn2)c1 [PRT062607, 4‐((3‐(2H‐1,2,3‐triazol‐2‐yl)phenyl)amino)‐2‐(((1R,2S)‐2‐aminocyclohexyl)amino)pyrimidine‐5‐carboxamide acetate]",inhibition of PMA‐induced pERK Y204,PMA‐induced pERK Y204,inability
same,inhibition of BCR‐mediated pSYK Y352,[1]; [15],No consistent inhibition
same,inhibition of LYN‐mediated pSYK,"[1]; SAD study, versus plasma concentration",No concentration‐dependent inhibition
same,Fluctuation,"[2]; MAD day 10, 11 mg once daily",90.7 (43.9) %
same,Tmax,"[2]; MAD day 10, 11 mg once daily, median (min, max)","1.5 (0.5, 2.0) Hours"
same,Ae0‐24,"[2]; MAD day 10, 11 mg once daily",0.4 (0.1) mg
same,fe0‐24,"[2]; MAD day 10, 11 mg once daily",3.3 (1.3) %
same,Fluctuation,"[2]; MAD day 10, 33 mg once daily",88.0 (15.9) %
same,Tmax,"[2]; MAD day 10, 33 mg once daily, median (min, max)","1.5 (1.0, 2.1) Hours"
same,Ae0‐24,"[2]; MAD day 10, 33 mg once daily",1.3 (0.0) mg
same,fe0‐24,"[2]; MAD day 10, 33 mg once daily",4.0 (0.1) %
same,Fluctuation,"[2]; MAD day 10, 66 mg once daily",98.8 (24.1) %
same,t1/2,"[2]; MAD day 10, 66 mg once daily",61.3 Hours and 61.3 (10.2) Hours
same,Tmax,"[2]; MAD day 10, 66 mg once daily, median (min, max)","4.0 (2.0, 4.0) Hours"
same,Ae0‐24,"[2]; MAD day 10, 66 mg once daily",3.7 (0.6) mg
same,fe0‐24,"[2]; MAD day 10, 66 mg once daily",5.6 (1.0) %
same,Fluctuation,"[2]; MAD day 10, 110 mg once daily",92.8 (30.7) %
same,t1/2,"[2]; MAD day 10, 110 mg once daily",75.3 Hours and 75.3 (11.2) Hours
same,Tmax,"[2]; MAD day 10, 110 mg once daily, median (min, max)","3.0 (3.0, 6.0) Hours"
same,Ae0‐24,"[2]; MAD day 10, 110 mg once daily",6.96 (1.7) mg
same,fe0‐24,"[2]; MAD day 10, 110 mg once daily",6.3 (1.5) %
same,intersubject variability (CV%) for exposure parameters,"[2]; MAD steady state, all dose cohorts",≤ 45%
same,steady state achieved,"[2]; MAD, trough levels days 4, 7, 8, 9, 10",≤ 7 days
same,Tmax,"[2]; human, plasma, oral",1.5 to 4 h
same,AUC,"[2]; human, plasma, oral, 11 mg",507 ng·h/mL
same,Cmax,"[2]; human, plasma, oral, 11 mg, MAD day 10, 11 mg once daily",32.6 ng/mL
same,AUC,"[2]; human, plasma, oral, 33 mg",1810 ng·h/mL
same,Cmax,"[2]; human, plasma, oral, 33 mg, MAD day 10, 33 mg once daily",118 ng/mL
same,AUC,"[2]; human, plasma, oral, 66 mg",4630 ng·h/mL
same,Cmax,"[2]; human, plasma, oral, 66 mg, MAD day 10, 66 mg once daily",317 ng/mL
same,AUC,"[2]; human, plasma, oral, 110 mg",8490 ng·h/mL
same,Cmax,"[2]; human, plasma, oral, 110 mg, MAD day 10, 110 mg once daily",557 ng/mL
same,CL renal,"[2]; human, oral, 11 mg",0.2 mL/min/kg
same,CL renal,"[2]; human, oral, 33 mg",0.2 mL/min/kg
same,CL renal,"[2]; human, oral, 66 mg",0.2 mL/min/kg
same,CL renal,"[2]; human, oral, 110 mg",0.2 mL/min/kg
same,effect on fMLP stimulation (SYK‐independent),[3]; [16],no effect
same,inhibition of fMLP‐mediated basophil degranulation,[3]; [15],No inhibition
same,inhibition of LPS‐induced DC activation,[4],No inhibition
same,% inhibition hind paw inflammation,hind‐paw inflammation; 10 mg/kg,55%
same,% inhibition hind paw inflammation,hind‐paw inflammation; 15 mg/kg,90%
same,overall safety and tolerability,"[5]; SAD and MAD, entire range of doses",safe and well tolerated
same,serious adverse events,"[5]; SAD, 3 to 400 mg",no serious adverse events
same,number of reported TEAEs,"[5]; SAD, 200‐mg dose group",15
same,subject incidence of TEAEs,"[5]; SAD, 200‐mg dose group",67%
same,number of reported TEAEs,"[5]; SAD, 300‐mg dose group",7
same,subject incidence of TEAEs,"[5]; SAD, 300‐mg dose group",67%
same,number of reported TEAEs,"[5]; SAD, 400‐mg dose group",3
same,subject incidence of TEAEs,"[5]; SAD, 400‐mg dose group",17%
same,"moderate intensity TEAEs (dizziness, headache, musculoskeletal pain)","[5]; SAD, all PRT062607 doses",3
same,subjects with abdominal pain,"[5]; SAD, all PRT062607 doses",3 subjects
same,subjects with diarrhea,"[5]; SAD, all PRT062607 doses",3 subjects
same,subjects with dizziness,"[5]; SAD, all PRT062607 doses",3 subjects
same,subjects with headache,"[5]; SAD, all PRT062607 doses",6 subjects
same,subjects with nausea,"[5]; SAD, all PRT062607 doses",3 subjects
same,subjects with rhinitis,"[5]; SAD, all PRT062607 doses",2 subjects
same,number of TEAEs,"[5]; SAD, all subjects receiving PRT062607",37
same,subjects reporting TEAEs,"[5]; SAD, all subjects receiving PRT062607 (17/42)",40%
same,effect on PMA‐induced T‐cell activation,[6],no effect
same,serious adverse events,[7]; 11 to 110 mg once daily for 10 days,no SAEs
same,AEs considered by the investigator related to the study drug,[7]; 71 of 96 AEs,74%
same,number of AEs reported,[7]; all PRT062607 doses,96
same,subjects reporting AEs,[7]; all PRT062607 doses (13 subjects),54.2%
same,effect on PMA stimulation (SYK‐independent),[8]; [16],no effect
same,inhibition of PMA‐induced B‐cell activation,[8]; [15],no inhibition
same,Intersubject variability (%CV) of Cmax and AUClast,"[9]; SAD, 6 out of 7 dose cohorts",< 40%
same,Ae0‐96,"[9]; SAD, single oral 30 mg",0.4 (0.3) mg
same,fe0‐96,"[9]; SAD, single oral 30 mg",1.5 (0.9) %
same,Ae0‐96,"[9]; SAD, single oral 100 mg",2.4 (0.5) mg
same,fe0‐96,"[9]; SAD, single oral 100 mg",2.4 (0.5) %
same,Ae0‐96,"[9]; SAD, single oral 200 mg",4.3 (0.8) mg
same,fe0‐96,"[9]; SAD, single oral 200 mg",2.2 (0.4) %
same,Ae0‐96,"[9]; SAD, single oral 300 mg",7.0 (2.0) mg
same,fe0‐96,"[9]; SAD, single oral 300 mg",2.3 (0.7) %
same,Ae0‐96,"[9]; SAD, single oral 400 mg",20.2 (14.3) mg
same,fe0‐96,"[9]; SAD, single oral 400 mg",5.1 (3.6) %
same,Tmax,[9]; oral,1 to 4 h
same,half-life,[9]; oral,2.38 to 3.92 days
same,Cmax,"[9]; po, 3 mg",1.5 ng/mL
same,Tmax,"[9]; po, 3 mg",1 h
same,AUC(0-t),"[9]; po, 10 mg",150 ng·h/mL
same,Cmax,"[9]; po, 10 mg",10.5 ng/mL
same,Tmax,"[9]; po, 10 mg",1 h
same,half-life,"[9]; po, 10 mg",2.38 days
same,AUC(0-t),"[9]; po, 30 mg",878 ng·h/mL
same,Cmax,"[9]; po, 30 mg",42.9 ng/mL
same,Tmax,"[9]; po, 30 mg",1 h
same,half-life,"[9]; po, 30 mg",2.36 days
same,AUC(0-t),"[9]; po, 100 mg",5400 ng·h/mL
same,Cmax,"[9]; po, 100 mg",263 ng/mL
same,Tmax,"[9]; po, 100 mg",2 h
same,half-life,"[9]; po, 100 mg",2.91 days
same,AUC(0-t),"[9]; po, 200 mg",13700 ng·h/mL
same,Cmax,"[9]; po, 200 mg",629 ng/mL
same,Tmax,"[9]; po, 200 mg",2 h
same,half-life,"[9]; po, 200 mg",3.22 days
same,AUC(0-t),"[9]; po, 300 mg",11800 ng·h/mL
same,Cmax,"[9]; po, 300 mg",558 ng/mL
same,Tmax,"[9]; po, 300 mg",2.1 h
same,half-life,"[9]; po, 300 mg",3.91 days
same,AUC(0-t),"[9]; po, 400 mg",22300 ng·h/mL
same,Cmax,"[9]; po, 400 mg",996 ng/mL
same,Tmax,"[9]; po, 400 mg",4 h
same,half-life,"[9]; po, 400 mg",2.71 days
same,pIC50,ZAP70,5.98
same,"opRBC‐induced ROS formation, concentration‐dependent","[10]; replicate experiments, different donors",inhibited
same,opRBC‐induced ROS generation,[10]; whole blood pretreated with 4 μM,completely abrogated
same,"effect on FcγR‐mediated (opRBC) DC activation, surface CD80/86 and MHCII",[11],inhibited
same,effect on CD3/CD28‐induced T‐cell activation,[12],no effect
same,inhibition of PMA‐mediated pERK Y204,[13],No consistent inhibition
COc1cc(Nc2ncc(F)c(Nc3ccc4c(n3)N(COP(=O)(O)O)C(=O)C(C)(C)O4)n2)cc(OC)c1OC [fostamatinib],overall response rate,DLBCL,3%
C=CC(=O)N1CCC[C@@H](n2nc(-c3ccc(Oc4ccccc4)cc3)c3c(N)ncnc32)C1 [ibrutinib],inhibition of serum CCL3 and CCL4 markers,[14],> 90%
c1cn2cc(-c3ccc4cn[nH]c4c3)nc(Nc3ccc(N4CCOCC4)cc3)c2n1 [GS9973],Duration of response,relapsed CLL; majority of responding patients,greater than 6 months
same,patients achieving decreased adenopathy,"relapsed CLL; phase 2, relapsed CLL",94.5%
same,patients having experienced a partial response,"relapsed CLL; phase 2, relapsed CLL",61.5%
